Laboratory results reported in ChEMBL document CHEMBL1138500 (J Med Chem, 2009).
Where a chain is given by its changes, count along the chain named.

How the values were obtained:
[1] = system: T1, Lysosomal acid glucosylceramidase (Homo sapiens), P04062 [N409S]; assay: Activation of beta-glucocerebrosidase N370S mutant in Goucher lymphoblasts at 50 uM after 3 days relative to control
T1 sequence (whole entry): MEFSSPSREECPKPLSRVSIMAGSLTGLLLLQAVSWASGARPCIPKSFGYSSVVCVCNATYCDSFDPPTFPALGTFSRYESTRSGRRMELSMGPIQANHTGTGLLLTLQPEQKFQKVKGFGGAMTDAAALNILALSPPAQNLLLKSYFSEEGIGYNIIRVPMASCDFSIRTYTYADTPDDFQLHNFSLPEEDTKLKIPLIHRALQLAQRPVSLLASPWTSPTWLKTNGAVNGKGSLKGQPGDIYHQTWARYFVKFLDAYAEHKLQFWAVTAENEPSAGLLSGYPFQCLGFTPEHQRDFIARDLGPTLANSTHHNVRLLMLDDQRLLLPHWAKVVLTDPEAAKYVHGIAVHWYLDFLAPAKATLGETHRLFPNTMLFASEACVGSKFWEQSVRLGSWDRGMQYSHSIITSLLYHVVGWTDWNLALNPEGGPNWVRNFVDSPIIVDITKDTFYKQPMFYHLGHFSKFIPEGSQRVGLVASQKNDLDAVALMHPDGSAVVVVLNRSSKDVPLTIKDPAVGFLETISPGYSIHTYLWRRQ

[2] = target: T2, Lysosomal acid glucosylceramidase (Homo sapiens, UniProt P04062); assay: Inhibition of human placental beta-glucocerebrosidase
T2 sequence (P04062 whole entry): T1 sequence (whole entry) with S409N

HL-60 = assay: Cytotoxicity against human HL60 cells assessed as dead cells at 100 uM after 3 days by propidium iodide staining based flow cytometry; format: cell-based; conditions: hl-60, 72 h
Summary of the method: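 HL60 cells exposed to compound at 100 µM for 3 days; cytotoxicity reported as percentage of dead cells.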

SMILES | fold change (FC) [1] | IC50 [2] [µM] | Activity (HL-60) [%]
O=C1[C@@H](O)[C@H](O)[C@@H](O)CN1CCCCCCO | 1.8 | > 500 | 3.44
O=C1[C@@H](O)[C@H](O)[C@H](O)CN1CCO |  | > 500 | 2.95
O=C1[C@@H](O)[C@H](O)[C@H](O)CN1Cc1ccccc1 | 3.4 | > 500 | 3.46
CCCCCCCCN1C[C@@H](O)C(O)[C@H](O)C1 |  | > 500 | 3.55
CC(=O)NC1CN(CCCCCCO)C(=O)C(O)[C@@H]1O (single isomer, unassigned) | 1.3 | > 500 | 2.9
CCCCCCCCCN1C[C@@H](O)[C@@H](O)[C@H](O)C1=O | 2 | 102 | 4.71
CCCOCCN1C[C@@H](O)[C@@H](O)[C@H](O)C1=O | 3.8 | > 500 | 2.39
CCCCCCCCN1C[C@@H](O)[C@@H](O)[C@H](O)C1=O | 6.2 | 175 | 3.51
CCCCCCCCCCN1C[C@@H](O)[C@@H](O)[C@@H](O)C1=O | 2.9 | 463 | 10.22
CCCCCCCCCCN1C[C@@H](O)[C@@H](O)C1=O | 1.5 | 285 | 6.69
CCCCCCCCCCN1CC(NC(C)=O)[C@@H](O)C(O)C1=O (single isomer, unassigned) |  | > 500 | 7.58
O=C1NC[C@@H](O)[C@@H](O)[C@@H]1O |  | > 500 | 2.77
CCCCCCCCCCN1C[C@H](O)[C@@H](O)[C@H](O)C1=O | 2 | 295 | 11.2
CCCN(CCC)CCN1C[C@@H](O)[C@@H](O)[C@H](O)C1=O | 3.9 | 253 | 3.45
CCCCCCCCCCN1C[C@@H](O)[C@@H](O)[C@H](O)C1=O | 2.1 | 46 | 5.19
O=C1[C@H](O)[C@H](O)[C@H](O)CN1CCCCCCO | 2.5 | > 500 | 3.23
CCCOCCCCCCN1C[C@@H](O)[C@@H](O)[C@H](O)C1=O | 3.6 | 127 | 4.33
O=C1[C@@H](O)[C@H](O)[C@H](O)CN1CCCCCCO | 4.1 | > 500 | 3.75
CCCCN1C[C@@H](O)[C@@H](O)[C@H](O)C1=O |  | > 500 | 2.78
O=C1[C@H](O)[C@H](O)CN1CCCCCCO | 1.8 | > 500 | 3.57
CCCCN1C[C@H](O)[C@@H](O)[C@H](O)[C@H]1CO |  |  | 2.69
